Experimental data: ChEMBL document CHEMBL4270638, “Sulfonyl-containing phenyl-pyrrolyl pentane analogues: Novel non-secosteroidal vitamin D receptor modulators with favorable physicochemical properties, pharmacokinetic properties and anti-tumor activity” (Eur J Med Chem, 2018)
The source made the active and inactive calls. No cut-off for these calls is given here.

Columns and labels:
MCF7 [1] = experiment: Induction of apoptosis in human MCF7 cells expressing VDR siRNA assessed as live cells at 1 uM after 24 hrs by Annexin-V-FITC/propidium iodide staining based flow cytometry (reference value: 98.35%); assay type: functional
MCF7 [2] = experiment: Induction of apoptosis in human MCF7 cells assessed as upregulation of p21 expression at 1 uM after 24 hrs by Western blot analysis; assay type: functional, cell-based
Outline: (§1)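 MCF-7 cells treated at 1 µM for 24 h. Lysates resolved by 10% SDS-PAGE and transferred to PVDF. Probed with rabbit anti-p21, anti-p27 and anti-Bax antibodies, with mouse anti-β-actin as loading control. HRP-conjugated secondary antibodies; bands detected on an infrared scanner.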

MCF7 [3] = experiment: Antitumor activity against human MCF7 cells xenografted in Balb/c nude mouse assessed as increase in p21 expression at 10 mg/kg, ip administered three times a week for three weeks starting from day 7 after tumor cell inoculation by immunohistochemical analysis; assay type: functional, organism-based
[4] = AUC in Sprague-Dawley rat at 20 mg/kg, ip by HPLC method; assay type: ADME, organism-based; settings: in vivo
Outline: (§2)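 Male Sprague-Dawley rats, 180–220 g, n = 3 per group. Dosed iv at 5 mg/kg or ip at 20 mg/kg in ethanol/EL/saline (1:1:18). Plasma sampled at 0, 0.083, 0.167, 0.25, 0.5, 1, 2, 4, 8, 12 and 24 h and centrifuged 12000 rpm for 10 min. Plasma drug measured by HPLC; parameters by PK modelling; mean ± SD.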

MCF7 [5] = experiment: Induction of apoptosis in human MCF7 cells expressing scrambled siRNA assessed as live cells at 1 uM after 24 hrs by Annexin-V-FITC/propidium iodide staining based flow cytometry (reference value: 97.93%); assay type: functional
[6] = Mean residence time in Sprague-Dawley rat at 20 mg/kg, ip by HPLC method; assay type: ADME, organism-based; settings: in vivo; outline: as §2
BXPC-3 = experiment: Antiproliferative activity against human BxPC3 cells after 24 hrs by MTT assay; assay type: functional, cell-based; settings: BXPC-3, 24 h
[7] = Bioavailability in Sprague-Dawley rat at 20 mg/kg, ip by HPLC method; assay type: ADME, organism-based; settings: in vivo; outline: as §2
PC-3 = experiment: Antiproliferative activity against human PC3 cells after 24 hrs by MTT assay; assay type: functional, cell-based; settings: PC-3, 24 h
MCF7 [8] = experiment: Antitumor activity against human MCF7 cells xenografted in Balb/c nude mouse assessed as reduction in tumor growth at 10 mg/kg, ip administered three times a week for three weeks starting from day 7 after tumor cell inoculation; assay type: functional, organism-based
Outline: (§3)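 […] BALB/c-nu mice, 10 weeks old. 1×10^7 MCF-7 cells injected into the left fourth mammary fat pad; dosing began at about 50 mm3 tumour volume (day 7), n = 5 per group. Dosed ip at 10 mg/kg in ethanol/EL/saline 1:1:18, three times weekly for three weeks. Tumour volume by calipers = length × width² × 0.5; tumour weight and body weight recorded.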

[9] = Half life in rat liver microsomes in presence of NADPH by HPLC method; assay type: ADME, microsome
Outline: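 Compounds incubated with rat liver microsomes plus NADPH. Remaining compound quantified by HPLC at 0, 5, 10, 20, 30, 45, 60 and 90 min, and half-life calculated.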

[10] = Half life in Sprague-Dawley rat at 20 mg/kg, ip by HPLC method; assay type: ADME, organism-based; settings: in vivo; outline: as §2
MCF7 [11] = experiment: Induction of apoptosis in human MCF7 cells expressing VDR siRNA assessed as necrotic cells at 1 uM after 24 hrs by Annexin-V-FITC/propidium iodide staining based flow cytometry (reference value: 0.15%); assay type: functional
MCF7 [12] = experiment: Antiproliferative activity against human MCF7 cells after 24 hrs by MTT assay; assay type: functional, cell-based; settings: MCF7, 24 h
Mus musculus [13] = experiment: Toxicity in Balb/c nude mouse xenografted with human MCF7 cells assessed as effect on body weight at 10 mg/kg, ip administered three times a week for three weeks starting from day 7 after tumor cell inoculation; assay type: organism-based; settings: in vivo; outline: as §3
MCF7 [14] = experiment: Induction of apoptosis in human MCF7 cells expressing VDR siRNA assessed as late apoptotic cells at 1 uM after 24 hrs by Annexin-V-FITC/propidium iodide staining based flow cytometry (reference value: 1.01%); assay type: functional
Vitamin D3 receptor = biological target: T1, Vitamin D3 receptor (Homo sapiens, UniProt P11473); experiment: Displacement of fluormone VDR red from human full-length VDR after 4 hrs by fluorescence polarization assay
T1 sequence (P11473 whole entry): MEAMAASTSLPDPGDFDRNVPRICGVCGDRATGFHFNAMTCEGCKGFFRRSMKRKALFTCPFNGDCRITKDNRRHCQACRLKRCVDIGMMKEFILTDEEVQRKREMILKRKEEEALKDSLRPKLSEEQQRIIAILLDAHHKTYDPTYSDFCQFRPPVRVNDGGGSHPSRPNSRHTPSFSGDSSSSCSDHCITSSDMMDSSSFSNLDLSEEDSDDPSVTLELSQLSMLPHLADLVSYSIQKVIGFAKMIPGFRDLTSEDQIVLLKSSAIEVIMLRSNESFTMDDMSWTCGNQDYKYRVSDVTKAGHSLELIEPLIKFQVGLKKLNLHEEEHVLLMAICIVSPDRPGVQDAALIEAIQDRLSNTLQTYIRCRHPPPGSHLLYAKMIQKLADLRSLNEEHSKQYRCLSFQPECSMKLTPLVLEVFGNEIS

MCF7 [15] = experiment: Antiproliferative activity against human MCF7 cells expressing VDR siRNA assessed as reduction in BrdU incorporation after 16 hrs by ELISA; assay type: functional, cell-based; settings: MCF7, 16 h
[16] = AUC in Sprague-Dawley rat at 5 mg/kg, iv by HPLC method; assay type: ADME, organism-based; settings: in vivo; outline: as §2
MCF7 [17] = experiment: Induction of apoptosis in human MCF7 cells expressing scrambled siRNA assessed as late apoptotic cells at 1 uM after 24 hrs by Annexin-V-FITC/propidium iodide staining based flow cytometry (reference value: 0.98%); assay type: functional
MCF7 [18] = experiment: Induction of apoptosis in human MCF7 cells assessed as upregulation of Bax expression at 1 uM after 24 hrs by Western blot analysis; assay type: functional, cell-based; outline: as §1
MCF7 [19] = experiment: Induction of apoptosis in human MCF7 cells expressing VDR siRNA assessed as early apoptotic cells at 1 uM after 24 hrs by Annexin-V-FITC/propidium iodide staining based flow cytometry (reference value: 0.49%); assay type: functional
Mus musculus [20] = experiment: Hypercalcemic effect in Balb/c nude mouse xenografted with human MCF7 cells assessed as effect on serum calcium level at 10 mg/kg, ip administered three times a week for three weeks starting from day 7 after tumor cell inoculation measured on day 27 (reference value: 0.6 umol/ml); assay type: ADME, organism-based; settings: in vivo
MCF7 [21] = experiment: Cell cycle arrest in human MCF7 cells expressing VDR siRNA assessed as accumulation at G2/M phase at 1 uM after 24 hrs by propidium iodide staining based flow cytometry (reference value: 17.57%); assay type: functional

AUC [4] [ng·h/mL] | MRT [6] [h] | IC50 (BXPC-3) [µM] | bioavailability [7] [%] | IC50 (PC-3) [µM] | half-life [9] [h] | half-life [10] [h] | IC50 (MCF7 [12]) [µM] | IC50 (Vitamin D3 receptor) [µM] | IC50 (MCF7 [15]) [µM] | AUC [16] [ng·h/mL] | Compound | Activity (MCF7 [1]) [%] | Activity (MCF7 [2]) | Activity (MCF7 [3]) | Activity (MCF7 [5]) [%] | Activity (MCF7 [8]) | Activity (MCF7 [11]) [%] | Activity (Mus musculus [13]) | Activity (MCF7 [14]) [%] | Activity (MCF7 [17]) [%] | also measured
20400 | 15.7 | 5.13 | 43.2 | 4.01 | 0.954 | 10.8 | 5.16 | 0.0891 | > 50 | 11800 | CCN(CC)CCNC(=O)c1ccc(C(CC)(CC)c2ccc(OCSC)c(C)c2)n1CC | 97.35 | Active | Active | 94.7 | Active | 0.51 | Non-Toxic | 1.67 | 3.65 | Activity (MCF7 [18]): Active; Activity (MCF7 [19]): 0.47%; Activity (Mus musculus [20]): Non-Toxic; Activity (MCF7 [21]): 16.01%
12000 | 11.9 | 4.69 | 40.3 | 6.08 | 0.987 | 7.65 | 2.03 | 0.125 | > 50 | 7470 | CCN(CC)CCNC(=O)c1cc(C(CC)(CC)c2ccc(OCS(=O)(=O)c3ccccc3)c(C)c2)cn1CC | 97.48 | Active | Active | 94.96 | Active | 0.25 | Non-Toxic | 1.57 | 3.37 | Activity (MCF7 [18]): Active; Activity (MCF7 [19]): 0.7%; Activity (Mus musculus [20]): Non-Toxic; Activity (MCF7 [21]): 19.02%
